ChEMBL document CHEMBL1152668, “Synthesis, reactivity and biological evaluation of novel halogenated tripentones” (Bioorg Med Chem, 2009)
The source made the active and inactive calls. The calls are words filed in the database; no cut-off is given here.

Key:
KB [1] = experiment: Growth inhibition of human KB cells at 10 uM after 72 hrs by MTS assay; format: functional; conditions: read-out: GI
KB [2] = experiment: Growth inhibition of human KB cells at 1 uM after 72 hrs by MTS assay; format: functional; conditions: read-out: GI
L1210 = experiment: Cytotoxicity against mouse L1210 cells after 72 hrs by MTS assay; format: functional, cell-based; conditions: L1210, 72 h
KB [3] = experiment: Cytotoxicity against human KB cells at 0.05 to 1000 nM after 72 hrs by MTS assay; format: functional, cell-based
Method in brief: (§1)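 Cells maintained in D-MEM with 10% fetal calf serum, penicillin, streptomycin and fungizone under 5% CO2. Plated in 96-well plates and dosed 24 h later with compound in DMSO, 0.05 nM to 1 µM, with 1% DMSO vehicle controls. After 72 h, MTS added for 3 h at 37 °C and A490 read. Inhibition = (1 − OD treated/OD control)×100; IC50 from separate duplicates.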

Vero = experiment: Cytotoxicity against african green monkey Vero cells at 0.05 to 1000 nM after 72 hrs by MTS assay; format: cell-based; conditions: chlorocebus sabaeus, 1 µM; method in brief: as §1
HCT-116 = experiment: Cytotoxicity against human HCT116 cells at 0.05 to 1000 nM after 72 hrs by MTS assay; format: functional, cell-based
Method in brief: (§2)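 Cultured in RPMI medium under 5% CO2, then seeded in 96-well plates and treated 24 h later with DMSO solutions at 0.05 nM–1 µM, with 1% DMSO vehicle controls. After 72 h exposure, MTS incubated 3 h at 37 °C and absorbance read at 490 nm. Inhibition = (1 − OD490 treated/OD490 control)×100; IC50 from separate duplicate experiments.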

HL-60 = experiment: Cytotoxicity against human HL60 cells at 0.05 to 1000 nM after 72 hrs by MTS assay; format: functional, cell-based; method in brief: as §2
MRC5 = experiment: Cytotoxicity against human MRC5 cells at 0.05 to 1000 nM after 72 hrs by MTS assay; format: cell-based; conditions: mrc5, 72 h, 1 µM; method in brief: as §1
MCF7 = experiment: Cytotoxicity against human MCF7 cells at 0.05 to 1000 nM after 72 hrs by MTS assay; format: functional, cell-based; method in brief: as §2
HCT-15 = experiment: Cytotoxicity against human HCT15 cells at 0.05 to 1000 nM after 72 hrs by MTS assay; format: functional, cell-based; method in brief: as §2

| SMILES | inhibition of growth at 10 µM (KB [1]) [%] | inhibition of growth at 1 µM (KB [2]) [%] | IC50 (L1210) [nM] | other results |
| --- | --- | --- | --- | --- |
| COc1ccc(-c2csc3c2-n2cc(-c4cccnc4)cc2C3=O)cc1O | 64 | 20 | – | – |
| COc1ccc(-c2csc3c2-n2cc(-c4ccc(OC)c(OC)c4)cc2C3=O)cc1O | 97 | 15 | – | – |
| COc1ccc(-c2cc3n(c2)-c2c(-c4ccc(OC)c(O)c4)csc2C3=O)cc1 | 98 | 94 | 113 | – |
| COc1ccc(-c2csc3c2-n2cc(-c4cc(OC)c(OC)c(OC)c4)cc2C3=O)cc1O | 35 | – | – | – |
| COc1ccc(-c2csc3c2-n2cc(Br)cc2C3=O)cc1O | 94 | 94 | 17 | – |
| COc1ccc(-c2cc3n(c2)-c2c(-c4ccc(OC)c(O)c4)csc2C3=O)cc1O | 90 | 15 | – | – |
| COC(=O)/C=C/c1cc2n(c1)-c1c(-c3ccc(OC)c(O)c3)csc1C2=O | 1 | 3 | – | – |
| COc1ccc(-c2csc3c2-n2cccc2C3=O)cc1O | 86 | 86 | 4 | Activity (KB [3]): Active; Activity (Vero): Non-toxic; Activity (HCT-116): Active; Activity (HL-60): Active; Activity (MRC5): Non-toxic; Activity (MCF7): Active; Activity (HCT-15): Active |
